A word on the Ki: it is the equilibrium dissociation constant of an inhibitor or competing ligand from its target.

The target in this assay is Protein kinase C alpha type (Mus musculus, UniProt P20444). The assay is described as follows: Displacement of [3H]PDBu form mouse PKCalpha by scintillation counting. A digest of the protocol:
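Partially purified mouse PKCα; competition with [³H]PDBU. ID50 obtained by fitting a sigmoidal competition curve and converted to Ki = ID50/(1+L/Kd). Pure compounds tested at 6–7 concentrations; crude library compounds at a single 1 μM concentration. Triplicates per concentration, at least three experiments; mean ± SEM.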
In the case of `CC(C)C(=O)OCC1(CO)C/C(=C/c2ccc(-c3ccc(C(F)(F)F)cc3)cc2)C(=O)O1` (racemic), the affinity corresponds to a Ki of 34.8 nM. This counts as double-digit nanomolar.

As to `CN(C)c1ccc(/C=C2/CC(CO)(COC(=O)C3CCCCC3)OC2=O)cc1` (racemic), the Ki was 373 nM. This Ki lies about 11-fold higher than the previous one.

Regarding `CN(C)c1ccc(/C=C2/CC(CO)(COC(=O)c3ccccc3)OC2=O)cc1` (racemic), affinity was put at a Ki of 654 nM. Against the preceding compound, the Ki is about 1.8-fold higher.

`CCCC(CCC)C(=O)OCC1(CO)C/C(=C/c2ccccc2C(F)(F)F)C(=O)O1` (racemic): the Ki is 29.6 nM. This Ki lies about 22-fold lower than the previous one.

On to `Cc1ccccc1C(=O)OCC1(CO)C/C(=C/c2ccccc2)C(=O)O1` (racemic), for which the Ki came to 135 nM. This Ki is about 4.6-fold higher than that of the compound before.

As for `Cc1cc(C)c(C(=O)OCC2(CO)C/C(=C/c3ccccc3)C(=O)O2)c(C)c1` (racemic), the Ki came to 60.2 nM.

Regarding `CC(C)c1cc(C(C)C)c(C(=O)OCC2(CO)C/C(=C/c3ccccc3)C(=O)O2)c(C(C)C)c1` (racemic), the Ki worked out at 160 nM.

Compound `CC(C)C(=O)OCC1(CO)C/C(=C/c2ccc(F)cc2)C(=O)O1` (racemic) came in with a Ki of 273 nM. Against the preceding compound, the Ki is about 1.7-fold higher.

`CC(C)C(=O)OCC1(CO)C/C(=C/c2ccc(Br)cc2)C(=O)O1` (racemic) yielded a Ki of 72.6 nM.

On to `CCCCCCC(=O)OCC1(CO)C/C(=C/c2ccc(N(C)C)cc2)C(=O)O1` (racemic), for which the Ki worked out at 357 nM. This Ki is about 4.9-fold higher than that of the compound before.

As to `CN(C)c1ccc(C(=O)OCC2(CO)C/C(=C/c3ccccc3)C(=O)O2)cc1` (racemic), affinity was put at a Ki of 251 nM.

Consider `O=C1OC(CO)(COC(=O)c2ccc(C(F)(F)F)cc2)C/C1=C/c1ccccc1` (racemic), for which the affinity corresponds to a Ki of 103 nM.

`Cc1ccc(C(=O)OCC2(CO)C/C(=C/c3ccccc3)C(=O)O2)cc1` (racemic) registered a Ki of 138 nM.

`CC(C)C(=O)OCC1(CO)C/C(=C/c2cc(C(F)(F)F)cc(C(F)(F)F)c2)C(=O)O1` (racemic) yielded a Ki of 82.8 nM.

`CC(C)C(=O)OCC1(CO)C/C(=C/c2ccc(C(F)(F)F)cc2)C(=O)O1` (racemic) came in with a Ki of 78 nM. The Ki values of the last two compounds are within 1.5-fold of each other.

`CC(C)C(=O)OCC1(CO)C/C(=C/c2ccc(OC(F)(F)F)cc2)C(=O)O1` (racemic) returned a Ki of 54.7 nM.

As for `CN(C)c1ccc(/C=C2/CC(CO)(COC(=O)c3ccc(C(F)(F)F)cc3)OC2=O)cc1` (racemic), the inhibitory constant (Ki) stood at 515 nM.

Compound `Cc1ccc(C(=O)OCC2(CO)C/C(=C/c3ccc(N(C)C)cc3)C(=O)O2)cc1` (racemic) registered a Ki of 406 nM.

Take `Cc1cc(C)c(C(=O)OCC2(CO)C/C(=C/c3ccc(N(C)C)cc3)C(=O)O2)c(C)c1` (racemic): the Ki is 517 nM.

`COc1ccc(/C=C2/CC(CO)(COC(=O)c3ccccc3)OC2=O)cc1` (racemic): the inhibition constant (Ki) was found to be 299 nM.

In turn, `CCCCC(CC)C(=O)OCC1(CO)C/C(=C/c2ccc(OC)cc2)C(=O)O1` (racemic) returned a Ki of 53.9 nM.

With `COc1ccc(/C=C2/CC(CO)(COC(=O)C3CCCCC3)OC2=O)cc1` (racemic), the Ki amounted to 156 nM.

`O=C1OC(CO)(COC(=O)c2ccc([N+](=O)[O-])cc2)C/C1=C/c1ccc(C(F)(F)F)cc1` (racemic) returned a Ki of 164 nM.

For `O=C1OC(CO)(COC(=O)c2ccc(C(F)(F)F)cc2)C/C1=C/c1ccc(C(F)(F)F)cc1` (racemic), the Ki stood at 72.4 nM.

For the compound `CCCCCCC(=O)OCC1(CO)C/C(=C/c2ccc(C(F)(F)F)cc2)C(=O)O1` (racemic), the affinity, expressed as Ki, was 35.4 nM.

In turn, `Cc1ccc(C(=O)OCC2(CO)C/C(=C/c3ccc(C(F)(F)F)cc3)C(=O)O2)cc1` (racemic) had a Ki of 53 nM. The Ki values of the last two compounds are within 1.5-fold of each other.

As for `O=C1OC(CO)(COC(=O)C2CCCCC2)C/C1=C/c1ccc(C(F)(F)F)cc1` (racemic), the Ki worked out at 31.9 nM.

On to `O=C1OC(CO)(COC(=O)c2ccccc2)C/C1=C/c1ccc(C(F)(F)F)cc1` (racemic), for which affinity was put at a Ki of 64.1 nM.

Consider `COc1ccc(/C=C2/CC(CO)(COC(=O)c3ccc(C(F)(F)F)cc3)OC2=O)cc1` (racemic), for which the affinity, expressed as Ki, was 149 nM.

As for `COc1ccc(/C=C2/CC(CO)(COC(=O)c3ccc([N+](=O)[O-])cc3)OC2=O)cc1` (racemic), the Ki is 552 nM.

`CCCCCCC(=O)OCC1(CO)C/C(=C/c2ccccc2)C(=O)O1` (racemic) showed a Ki of 89.6 nM.

As for `CCCCC(CC)C(=O)OCC1(CO)C/C(=C/c2ccccc2)C(=O)O1` (racemic), the affinity corresponds to a Ki of 35 nM.

As for `Cc1ccc(C(=O)OCC2(CO)C/C(=C/c3ccc([N+](=O)[O-])cc3)C(=O)O2)cc1` (racemic), the Ki came out at 212 nM.

`O=C1OC(CO)(COC(=O)c2ccc(C(F)(F)F)cc2)C/C1=C/C1CCCCC1` (racemic) displayed a Ki of 106 nM.

`Cc1ccc(C(=O)OCC2(CO)C/C(=C/C3CCCCC3)C(=O)O2)cc1` (racemic): affinity was put at a Ki of 110 nM.

`O=C1OC(CO)(COC(=O)c2ccccc2)C/C1=C/c1ccc([N+](=O)[O-])cc1` (racemic): the Ki stood at 320 nM.

Take `CN(C)c1ccc(C(=O)OCC2(CO)C/C(=C/c3ccc([N+](=O)[O-])cc3)C(=O)O2)cc1` (racemic): the affinity, expressed as Ki, was 1080 nM. Compared with the last compound, the Ki is about 3.4-fold higher.

`O=C1OC(CO)(COC(=O)C2CCCCC2)C/C1=C/C1CCCCC1` (racemic) showed a Ki of 89.4 nM. Against the preceding compound, the Ki is about 12-fold lower.

Compound `O=C1OC(CO)(COC(=O)c2ccccc2)C/C1=C/C1CCCCC1` (racemic) gave a Ki of 203 nM.

For `Cc1ccccc1C(=O)OCC1(CO)C/C(=C/c2ccc([N+](=O)[O-])cc2)C(=O)O1` (racemic), the affinity corresponds to a Ki of 171 nM. The Ki values of the last two compounds are within 1.5-fold of each other.

Regarding `CC(C)c1cc(C(C)C)c(C(=O)OCC2(CO)C/C(=C/c3ccc([N+](=O)[O-])cc3)C(=O)O2)c(C(C)C)c1` (racemic), the affinity, expressed as Ki, was 124 nM.

`CCCCC(/C=C1/CC(CO)(COC(=O)c2ccccc2C)OC1=O)CC` (racemic) displayed a Ki of 189 nM.

As for `CCCCC(/C=C1/CC(CO)(COC(=O)c2c(C(C)C)cc(C(C)C)cc2C(C)C)OC1=O)CC` (racemic), the Ki was 187 nM. The Ki values of the last two compounds are within 1.5-fold of each other.

In turn, `Cc1cc(C)c(C(=O)OCC2(CO)C/C(=C/c3ccc(C(F)(F)F)cc3)C(=O)O2)c(C)c1` (racemic) returned a Ki of 25.1 nM.

`CN(C)c1ccc(C(=O)OCC2(CO)C/C(=C/C3CCCCC3)C(=O)O2)cc1` (racemic) had a Ki of 305 nM. Compared with the last compound, the Ki is about 12-fold higher.

`CCCCC(CC)C(=O)OCC1(CO)C/C(=C/c2ccc([N+](=O)[O-])cc2)C(=O)O1` (racemic) had a Ki of 73.5 nM. Compared with the last compound, the Ki is about 4.1-fold lower.

The compound `CCCCCCC(=O)OCC1(CO)C/C(=C/C2CCCCC2)C(=O)O1` (racemic) registered a Ki of 77.5 nM.

Compound `Cc1ccccc1C(=O)OCC1(CO)C/C(=C/C2CCCCC2)C(=O)O1` (racemic) gave a Ki of 110 nM. The Ki values of the last two compounds are within 1.5-fold of each other.

On to `CCCCCCC(=O)OCC1(CO)C/C(=C/c2ccc([N+](=O)[O-])cc2)C(=O)O1` (racemic), for which the affinity, expressed as Ki, was 93.8 nM.

In the case of `CCCCC(CC)C(=O)OCC1(CO)C/C(=C\c2ccc([N+](=O)[O-])cc2)C(=O)O1` (racemic), the Ki was 3.1 nM.

As to `CC(C)c1cc(C(C)C)c(C(=O)OCC2(CO)C/C(=C/C3CCCCC3)C(=O)O2)c(C(C)C)c1` (racemic), the affinity corresponds to a Ki of 174 nM.

The compound `O=C1OC(CO)(COC(=O)c2ccccc2)C/C1=C/c1ccccc1` (racemic) showed a Ki of 232 nM.

On to `CCCCC(CC)C(=O)OCC1(CO)C/C(=C/C2CCCCC2)C(=O)O1` (racemic), for which the Ki was 30.2 nM.

The compound `COc1ccc(C(=O)OCC2(CO)C/C(=C/C3CCCCC3)C(=O)O2)cc1` (racemic) yielded a Ki of 261 nM. Compared with the last compound, the Ki is about 8.6-fold higher.

As to `O=C1OC(CO)(COC(=O)C2CCCCC2)C/C1=C/c1ccc([N+](=O)[O-])cc1` (racemic), the Ki came out at 105 nM.

Take `CC(C)C(=O)OCC1(CO)C/C(=C/c2ccc(F)c(Br)c2)C(=O)O1` (racemic): the affinity corresponds to a Ki of 60.6 nM.

In turn, `CC(C)C(=O)OCC1(CO)C/C(=C/c2ccc(Cl)cc2)C(=O)O1` (racemic) registered a Ki of 88.2 nM.

With `O=C1OC(CO)(COC(=O)c2ccc([N+](=O)[O-])cc2)C/C1=C/c1ccccc1` (racemic), the Ki turned out to be 438 nM.

With `CC(C)C(=O)OCC1(CO)C/C(=C/c2ccc(Cl)c(F)c2)C(=O)O1` (racemic), the affinity, expressed as Ki, was 87.6 nM.

On to `COc1ccc(C(=O)OCC2(CO)C/C(=C/c3ccccc3)C(=O)O2)cc1` (racemic), for which the Ki came to 492 nM.

`COc1ccc(/C=C2/CC(CO)(COC(=O)c3ccc(C)cc3)OC2=O)cc1` (racemic) had a Ki of 181 nM.

`CC(C)C(=O)OCC1(CO)C/C(=C/c2cccc(C(F)(F)F)c2)C(=O)O1` (racemic) displayed a Ki of 70.2 nM.

`COc1ccc(/C=C2/CC(CO)(COC(=O)c3ccccc3C)OC2=O)cc1` (racemic): affinity was put at a Ki of 173 nM.

Consider `COc1ccc(C(=O)OCC2(CO)C/C(=C/c3ccc(C(F)(F)F)cc3)C(=O)O2)cc1` (racemic), for which the Ki worked out at 86.5 nM.

Consider `Cc1ccccc1C(=O)OCC1(CO)C/C(=C/c2ccc(C(F)(F)F)cc2)C(=O)O1` (racemic), for which the inhibition constant (Ki) came out at 47.8 nM. Against the preceding compound, the Ki is about 1.8-fold lower.

`CN(C)c1ccc(C(=O)OCC2(CO)C/C(=C/c3ccc(C(F)(F)F)cc3)C(=O)O2)cc1` (racemic) had a Ki of 95 nM. This Ki is about 2-fold higher than that of the compound before.

On to `CC(C)c1cc(C(C)C)c(C(=O)OCC2(CO)C/C(=C/c3ccc(N(C)C)cc3)C(=O)O2)c(C(C)C)c1` (racemic), for which the Ki amounted to 660 nM.

With `Cc1ccccc1C(=O)OCC1(CO)C/C(=C/c2ccc(N(C)C)cc2)C(=O)O1` (racemic), the Ki was determined as 376 nM.

For the compound `CCCCCCC(=O)OCC1(CO)C/C(=C/c2ccc(OC)cc2)C(=O)O1` (racemic), the Ki stood at 113 nM.

`Cc1cc(C)c(C(=O)OCC2(CO)C/C(=C/c3ccc([N+](=O)[O-])cc3)C(=O)O2)c(C)c1` (racemic) yielded a Ki of 37.5 nM. This Ki lies about 3-fold lower than the previous one.

`CCCCC(/C=C1/CC(CO)(COC(=O)c2c(C)cc(C)cc2C)OC1=O)CC` (racemic) yielded a Ki of 66.1 nM.

In the case of `O=C1OC(CO)(COC(=O)c2ccc([N+](=O)[O-])cc2)C/C1=C/C1CCCCC1` (racemic), the affinity corresponds to a Ki of 426 nM. This Ki lies about 6.4-fold higher than the previous one.

The compound `O=C1OC(CO)(COC(=O)C2CCCCC2)C/C1=C/c1ccccc1` (racemic) came in with a Ki of 108 nM.

As to `Cc1cc(C)c(C(=O)OCC2(CO)C/C(=C/C3CCCCC3)C(=O)O2)c(C)c1` (racemic), the affinity corresponds to a Ki of 69.4 nM.

`CC(C)c1cc(C(C)C)c(C(=O)OCC2(CO)C/C(=C/c3ccc(C(F)(F)F)cc3)C(=O)O2)c(C(C)C)c1` (racemic): the affinity corresponds to a Ki of 70 nM.

In turn, `O=C1OC(CO)(COC(=O)c2ccc(C(F)(F)F)cc2)C/C1=C/c1ccc([N+](=O)[O-])cc1` (racemic) had an inhibition constant Ki of 176 nM. This Ki is about 2.5-fold higher than that of the compound before.

Source of the values: ChEMBL document CHEMBL1139414, “Conformationally constrained analogues of diacylglycerol. 29. Cells sort diacylglycerol-lactone chemical zip codes to produce diverse and selective biological activities” (J Med Chem, 2008).
